≈ marks a conversion by molar mass, not a printed value.
Experiments:
[1] = Inhibitory effects on HSV-1 induced mortality in NMRI mice upon (ip) administration at a dose of 150 mk/kg/day; type: functional, Human alphaherpesvirus 1
Summary of the method: (§1)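 Two-week-old NMRI mice (~7 g, 15-20 per group) were infected ip with 4 × 10⁴ units HSV-1 (KOS). Compound was given ip once daily for 6 consecutive days starting 4 h postinfection; controls received saline. Mean day of symptom onset and of death were recorded, with % symptom-free and % surviving at day 21, when the experiment ended.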

[2] = Inhibitory effects on HSV-1 induced mortality in NMRI mice upon (ip) administration at a dose of 250 mk/kg/day; type: functional, Human alphaherpesvirus 1; summary of the method: as §1
[3] = tested on: CCRF-CEM; experiment: Cellular toxic effect was determined in CEM cells; type: functional, cell-based; details: Homo sapiens
[4] = tested on: Human immunodeficiency virus 1; experiment: Inhibition of cytopathogenicity against human HIV-1(IIIB) in MT-4 cells; type: functional, organism-based; details: Human immunodeficiency virus 1, MT4
[5] = Inhibitory effect on HSV-1 induced mortality in NMRI mice upon (ip) administration at a dose of 100 mk/kg/day; type: functional, Human alphaherpesvirus 1; summary of the method: as §1
[6] = Inhibitory effect on HSV-1 induced mortality in NMRI mice upon (ip) administration at a dose of 150 mk/kg/day; type: functional, Human alphaherpesvirus 1; summary of the method: as §1
[7] = Inhibitory effect on HSV-1 induced mortality in NMRI mice upon (ip) administration at a dose of 250 mk/kg/day; type: functional, Human alphaherpesvirus 1; summary of the method: as §1
[8] = tested on: Human immunodeficiency virus 2; experiment: Inhibition of cytopathogenicity against human HIV-2(LAV-2) in MT-4 cells; type: functional, organism-based; details: Human immunodeficiency virus 2, MT4
[9] = tested on: MT4; experiment: Cellular toxic effect was determined in MT-4 cells; type: functional, cell-based; details: Homo sapiens
[10] = tested on: Moloney murine sarcoma virus; experiment: Inhibition of virus-induced cytopathogenicity against moloney murine sarcoma virus(MSV)in CEM cells in cell protection assay; type: functional, organism-based; details: CCRF-CEM
Summary of the method: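 Cell-protection assay with Moloney murine sarcoma virus in CEM cells; inhibition of virus-induced cytopathogenicity measured and IC50 derived by linear regression from the average of duplicate determinations.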

[11] = target: T1, Adenosine deaminase (Bos taurus, UniProt P56658); experiment: Inhibitory activity against adenosine deaminase
T1 sequence (P56658 whole entry): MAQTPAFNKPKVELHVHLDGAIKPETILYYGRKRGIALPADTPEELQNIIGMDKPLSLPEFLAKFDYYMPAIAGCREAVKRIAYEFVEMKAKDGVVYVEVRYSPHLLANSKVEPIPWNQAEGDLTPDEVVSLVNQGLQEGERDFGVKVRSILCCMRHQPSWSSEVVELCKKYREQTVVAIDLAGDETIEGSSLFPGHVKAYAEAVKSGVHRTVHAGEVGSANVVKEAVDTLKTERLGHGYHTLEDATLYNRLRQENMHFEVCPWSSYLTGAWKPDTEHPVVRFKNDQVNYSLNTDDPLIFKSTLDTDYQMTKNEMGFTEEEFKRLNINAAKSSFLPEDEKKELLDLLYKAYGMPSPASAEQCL
Summary of the method: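 Calf mucosal adenosine deaminase. Ki determined by the Kaplan method, with ara-A as substrate and the test compound added to the substrate solutions.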

[12] = Inhibitory effects on HSV-1 induced mortality in NMRI mice upon (ip) administration at a dose of 100 mk/kg/day; type: functional, Human alphaherpesvirus 1; summary of the method: as §1
[13] = tested on: Vero; experiment: Maximum velocity constant of the rate of phosphorylation was determined n the presence of Vero cell thymidine kinase; type: functional, Chlorocebus sabaeus
[14] = tested on: Vero; experiment: Maximum velocity constant of the rate of phosphorylation was determined against Vero cell thymidine kinase; type: functional, Chlorocebus sabaeus

Nc1nc2c(ncn2COCCO)c(=O)[nH]1 [ACYCLOVIR]
Animal death [1]: >21%
Animal death [2]: >21%
Symptom initiation [2]: >21%

Nc1ncnc2c1ncn2CCOCP(=O)(O)O [ADEFOVIR]
IC50 [3]: 285 µg/mL (≈ 1040 µM)
IC50 [4]: 4.1 µg/mL (≈ 15 µM)
Animal death [5]: 17%
Animal death [6]: >21%
Animal death [7]: >21%
Symptom initiation [7]: >21%
IC50 [8]: 3.8 µg/mL (≈ 13.9 µM)
IC50 [9]: 274 µg/mL (≈ 1000 µM)
IC50 [10]: 2 µg/mL (≈ 7.32 µM)

COC1=C(OC)/C(=C/COP(=O)(O)COCCn2cnc3c(N)ncnc32)OC1=O
Ki [11]: > 800 µM
IC50 [3]: 280 µg/mL (≈ 634 µM)
Animal death [1]: >21%
Symptom initiation [1]: >21%
Animal death [2]: >21%
Symptom initiation [2]: >21%
IC50 [4]: 1.4 µg/mL (≈ 3.17 µM)
Animal death [12]: >21%
Symptom initiation [12]: >21%
IC50 [8]: 1 µg/mL (≈ 2.27 µM)
IC50 [9]: 265 µg/mL (≈ 600 µM)
IC50 [10]: 0.93 µg/mL (≈ 2.11 µM)

Nc1ncnc2c1ncn2COCCO
Relative Vmax [13]: <3

Nc1ncnc2ncn(CCOCP(=O)(O)O)c12
IC50 [3]: > 300 µg/mL
IC50 [4]: 7.8 µg/mL (≈ 28.6 µM)
Symptom initiation [6]: 15%
Animal death [7]: 20%
IC50 [8]: 9.1 µg/mL (≈ 33.3 µM)
IC50 [9]: > 300 µg/mL
IC50 [10]: 27 µg/mL (≈ 98.8 µM)

Nc1ncnc2ncn(COCCO)c12
Animal death [6]: >21%
Animal death [7]: >21%
Symptom initiation [7]: >21%
Relative Vmax [14]: <3

COC1=C(OC)/C(=C/COP(=O)(O)OC[C@H]2O[C@@H](n3cnc4c(N)ncnc43)[C@H](O)[C@@H]2OP(=O)(O)COCCn2cnc3ncnc(N)c32)OC1=O
Ki [11]: > 800 µM
IC50 [3]: > 300 µg/mL
Animal death [1]: >21%
Symptom initiation [1]: >21%
Animal death [2]: >21%
Symptom initiation [2]: >21%
IC50 [4]: 4.9 µg/mL (≈ 6.36 µM)
Animal death [12]: >21%
IC50 [8]: 4.2 µg/mL (≈ 5.45 µM)
IC50 [9]: > 300 µg/mL
IC50 [10]: 13 µg/mL (≈ 16.9 µM)

Nc1ncnc2c1ncn2[C@@H]1O[C@H](CO)[C@@H](O)[C@@H]1O [VIDARABINE]
Relative Vmax [14]: <3

Nc1nc2c(ncn2CCOCP(=O)(O)O)c(=O)[nH]1 [GS-438]
IC50 [3]: 12 µg/mL (≈ 41.5 µM)
IC50 [4]: 16 µg/mL (≈ 55.3 µM)
IC50 [8]: 18 µg/mL (≈ 62.2 µM)
IC50 [9]: 16 µg/mL (≈ 55.3 µM)
IC50 [10]: 0.19 µg/mL (≈ 0.657 µM)

Nc1ncnc2c1ncn2[C@@H]1O[C@H](COP(=O)(O)O)[C@@H](OP(=O)(O)COCCn2cnc3ncnc(N)c32)[C@H]1O
IC50 [3]: > 300 µg/mL
Animal death [2]: >21%
Symptom initiation [2]: >21%
IC50 [4]: 5.9 µg/mL (≈ 9.79 µM)
Animal death [12]: >21%
Symptom initiation [12]: 16%
IC50 [8]: 6.4 µg/mL (≈ 10.6 µM)
IC50 [9]: 298 µg/mL (≈ 495 µM)
IC50 [10]: 17 µg/mL (≈ 28.2 µM)

COC1=C(OC)/C(=C/COP(=O)(O)COCCn2cnc3c(O)nc(N)nc32)OC1=O
IC50 [3]: 13 µg/mL (≈ 28.4 µM)
IC50 [4]: 6 µg/mL (≈ 13.1 µM)
IC50 [8]: 7.1 µg/mL (≈ 15.5 µM)
IC50 [9]: 14 µg/mL (≈ 30.6 µM)
IC50 [10]: 0.02 µg/mL (≈ 0.0437 µM)

Source: ChEMBL document CHEMBL1134666, “Design, synthesis, and biological evaluation of novel nucleoside and nucleotide analogues as agents against DNA viruses and/or retroviruses” (J Med Chem, 2001)
